From ChEMBL document CHEMBL1142198, “Diversity of ampicillin resistance genes and antimicrobial susceptibility patterns in Haemophilus influenzae strains isolated in Korea” (2007)
≈ marks a conversion by molar mass, not a printed value.

Key:
Format in all cases: functional
Haemophilus influenzae [1] = assay: Antimicrobial activity against Haemophilus influenzae BLPAR strains
Summary of the method: (§1)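 Etest MIC determination on Haemophilus test medium agar inoculated evenly with a broth suspension equivalent to a 0.5 McFarland standard. Once dry, strips for 10 antibiotics applied; incubated 35°C, 5% CO2, 20 h. MIC read at complete growth inhibition. ATCC 49766 and ATCC 49247 included as controls in each batch. Korean clinical isolates 2000–2005 classified by nitrocefin disk and PCR.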

Haemophilus influenzae [2] = assay: Antimicrobial activity against Haemophilus influenzae strains causing clinical infections
Summary of the method: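 Etest MICs for 196 clinical-infection isolates collected 2000–2005 at two Seoul tertiary-care hospitals. A 0.5 McFarland broth suspension was spread on Haemophilus test medium agar, strips applied once dry, then incubated 35°C, 5% CO2, 20 h. ATCC 49766 and ATCC 49247 served as controls in each batch.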

Haemophilus influenzae [3] = assay: Antimicrobial activity against Haemophilus influenzae BLPACR strains; summary of the method: as §1
Haemophilus influenzae [4] = assay: Antimicrobial activity against Haemophilus influenzae BLNAS strains; summary of the method: as §1
Haemophilus influenzae [5] = assay: Antimicrobial activity against Haemophilus influenzae strains that are normal flora; summary of the method: as §1
Haemophilus influenzae [6] = assay: Antimicrobial activity against Haemophilus influenzae BLNAR strains; summary of the method: as §1

Compound	MIC50 (Haemophilus influenzae [1]) [µg/mL]	MIC90 (Haemophilus influenzae [1]) [µg/mL]	MIC50 (Haemophilus influenzae [2]) [µg/mL]	MIC90 (Haemophilus influenzae [2]) [µg/mL]	MIC50 (Haemophilus influenzae [3]) [µg/mL]	MIC90 (Haemophilus influenzae [3]) [µg/mL]	MIC50 (Haemophilus influenzae [4]) [µg/mL]	MIC90 (Haemophilus influenzae [4]) [µg/mL]	MIC50 (Haemophilus influenzae [5]) [µg/mL]	MIC90 (Haemophilus influenzae [5]) [µg/mL]	MIC50 (Haemophilus influenzae [6]) [µg/mL]	MIC90 (Haemophilus influenzae [6]) [µg/mL]
C=CC1=C(C(=O)O)N2C(=O)[C@@H](NC(=O)/C(=N\OCC(=O)O)c3csc(N)n3)[C@H]2SC1 [CEFIXIME]	0.047 (≈ 0.104 µM)	32 (≈ 70.6 µM)	0.047 (≈ 0.104 µM)	0.75 (≈ 1.65 µM)	0.064 (≈ 0.141 µM)	256 (≈ 565 µM)	0.023 (≈ 0.0507 µM)	0.064 (≈ 0.141 µM)	0.047 (≈ 0.104 µM)	32 (≈ 70.6 µM)	0.064 (≈ 0.141 µM)	32 (≈ 70.6 µM)
CC1(C)S[C@@H]2[C@H](NC(=O)[C@H](N)c3ccccc3)C(=O)N2[C@H]1C(=O)O [AMPICILLIN]	256 (≈ 733 µM)	256 (≈ 733 µM)	24 (≈ 68.7 µM)	256 (≈ 733 µM)	256 (≈ 733 µM)	256 (≈ 733 µM)	0.25 (≈ 0.715 µM)	0.38 (≈ 1.09 µM)	0.38 (≈ 1.09 µM)	256 (≈ 733 µM)	0.75 (≈ 2.15 µM)	256 (≈ 733 µM)
CC[C@H]1OC(=O)[C@H](C)[C@@H](O[C@H]2C[C@@](C)(OC)[C@@H](O)[C@H](C)O2)[C@H](C)[C@@H](O[C@@H]2O[C@H](C)C[C@H](N(C)C)[C@H]2O)[C@](C)(OC)C[C@@H](C)C(=O)[C@H](C)[C@@H](O)[C@]1(C)O [CLARITHROMYCIN]	16 (≈ 21.4 µM)	32 (≈ 42.8 µM)	16 (≈ 21.4 µM)	32 (≈ 42.8 µM)	16 (≈ 21.4 µM)	256 (≈ 342 µM)	16 (≈ 21.4 µM)	24 (≈ 32.1 µM)	16 (≈ 21.4 µM)	32 (≈ 42.8 µM)	12 (≈ 16 µM)	24 (≈ 32.1 µM)
CO/N=C(\C(=O)N[C@@H]1C(=O)N2C(C(=O)O)=C(COC(N)=O)CS[C@H]12)c1ccco1 [CEFUROXIME]	1 (≈ 2.36 µM)	256 (≈ 603 µM)	1 (≈ 2.36 µM)	8 (≈ 18.9 µM)	1 (≈ 2.36 µM)	256 (≈ 603 µM)	0.5 (≈ 1.18 µM)	1 (≈ 2.36 µM)	0.5 (≈ 1.18 µM)	256 (≈ 603 µM)	1 (≈ 2.36 µM)	8 (≈ 18.9 µM)
O=C(N[C@H](CO)[C@H](O)c1ccc([N+](=O)[O-])cc1)C(Cl)Cl [CHLORAMPHENICOL]	0.75 (≈ 2.32 µM)	12 (≈ 37.1 µM)	0.5 (≈ 1.55 µM)	8 (≈ 24.8 µM)	0.5 (≈ 1.55 µM)	8 (≈ 24.8 µM)	0.5 (≈ 1.55 µM)	0.75 (≈ 2.32 µM)	0.75 (≈ 2.32 µM)	4 (≈ 12.4 µM)	0.5 (≈ 1.55 µM)	6 (≈ 18.6 µM)
C[C@@H](O)[C@H]1C(=O)N2C(C(=O)O)=C(S[C@@H]3CN[C@H](C(=O)N(C)C)C3)[C@H](C)[C@H]12 [MEROPENEM]	0.094 (≈ 0.245 µM)	32 (≈ 83.4 µM)	0.094 (≈ 0.245 µM)	32 (≈ 83.4 µM)	0.19 (≈ 0.495 µM)	0.38 (≈ 0.991 µM)	0.064 (≈ 0.167 µM)	0.125 (≈ 0.326 µM)	0.094 (≈ 0.245 µM)	32 (≈ 83.4 µM)	0.125 (≈ 0.326 µM)	32 (≈ 83.4 µM)
C[C@H]1COc2c(N3CCN(C)CC3)c(F)cc3c(=O)c(C(=O)O)cn1c23.C[C@H]1COc2c(N3CCN(C)CC3)c(F)cc3c(=O)c(C(=O)O)cn1c23.O [LEVOFLOXACIN]	0.016	0.032	0.016	0.32	0.016	0.047	0.016	0.032	0.023	1	0.023	1
N[C@@H](C(=O)N[C@@H]1C(=O)N2C(C(=O)O)=C(Cl)CS[C@H]12)c1ccccc1 [CEFACLOR ANHYDROUS]	12 (≈ 32.6 µM)	256 (≈ 696 µM)	8 (≈ 21.8 µM)	256 (≈ 696 µM)	16 (≈ 43.5 µM)	256 (≈ 696 µM)	2 (≈ 5.44 µM)	6 (≈ 16.3 µM)	2 (≈ 5.44 µM)	256 (≈ 696 µM)	6 (≈ 16.3 µM)	256 (≈ 696 µM)
